Calls of active or inactive are those of the source. The rule behind the calls is not given here.
Assays:
[1] = test system: Human immunodeficiency virus 1; assay: Antiviral activity against HIV 1 NL4-3 infected in human MT4 cells assessed as inhibition of replication treated 48 hrs post infection and measured on day 4 post infection by ELISA; type: functional; details: Human immunodeficiency virus 1, NL4-3, MT4
[2] = biological target: Protein kinase C beta type (Homo sapiens) (UniProt P05771); assay: Agonist activity at Protein kinase C beta in human MT4 cells infected with HIV-1 NL4-3 assessed as inhibition of viral replication at 2 nM measured on day 3 post-infection in presence of PKCbeta antagonist enzastaurin by Nano-Glo luciferase assay; type: cell-based
Chain of Protein kinase C beta type (Homo sapiens) (P05771 2-671 limits assumed): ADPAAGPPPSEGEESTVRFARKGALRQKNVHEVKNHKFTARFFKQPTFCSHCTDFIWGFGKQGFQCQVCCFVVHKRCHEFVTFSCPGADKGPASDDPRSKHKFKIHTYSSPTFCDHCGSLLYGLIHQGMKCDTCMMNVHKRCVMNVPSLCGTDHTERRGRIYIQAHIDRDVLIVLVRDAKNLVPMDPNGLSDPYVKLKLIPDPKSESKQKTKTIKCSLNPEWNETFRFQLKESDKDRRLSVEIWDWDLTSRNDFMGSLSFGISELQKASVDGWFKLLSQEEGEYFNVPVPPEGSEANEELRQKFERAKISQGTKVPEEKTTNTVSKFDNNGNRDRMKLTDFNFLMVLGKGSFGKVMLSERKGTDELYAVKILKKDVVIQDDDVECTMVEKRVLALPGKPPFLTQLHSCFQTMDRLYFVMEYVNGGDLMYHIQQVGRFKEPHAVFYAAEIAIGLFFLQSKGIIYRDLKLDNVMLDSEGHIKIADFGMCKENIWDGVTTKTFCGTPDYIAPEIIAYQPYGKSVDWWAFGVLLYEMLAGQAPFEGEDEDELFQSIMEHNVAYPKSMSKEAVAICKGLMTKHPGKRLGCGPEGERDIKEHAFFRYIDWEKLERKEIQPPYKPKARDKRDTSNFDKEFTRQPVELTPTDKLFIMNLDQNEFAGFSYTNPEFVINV
How it was run: (§1)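 Multicycle replication: MT4 cells (1 × 10^5 cells/mL) infected with HIV-1 NL4-3 NanoLuc-sec, 50 TCID50/well, with 0.6 nM or 2 nM PKC agonist, with or without enzastaurin at 0, 1/3 or 1 μM. Supernatant luciferase (Nano-Glo) read on day 3 post infection. Replication expressed relative to the no-compound control (100%). Duplicate assay.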

MT4 = assay: Cytotoxicity against human MT4 cells measured after 3 days by CytoTox-Glo assay; type: cell-based; details: mt4, 72 h
How it was run: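 MT4 cells cultured with a range of compound concentrations for 3 days. Viability by CytoTox-Glo, run per the manufacturer's protocol. CC50 is the concentration causing a 50% drop in viability.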

Protein kinase C (PKC) = assay: Agonist activity at Protein kinase C in human U1 cells infected with HIV-1 NL4-3 assessed as induction of HIV-1 p24 production after 72 hrs by ELISA; type: cell-based
How it was run: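 Latency model: U1 cells (2 × 10^5 cells/mL) incubated with a range of compound concentrations at 37 °C for 72 h. p24 in the supernatant measured by ELISA. EC50 is the concentration giving 50% of maximal p24 induction, from nonlinear regression.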

[3] = Agonist activity at Protein kinase C in human MT4 cells infected with HIV-1 NL4-3 assessed as inhibition of viral replication measured on day 3 post-infection by Nano-Glo luciferase assay
[4] = biological target: Protein kinase C beta type (Homo sapiens) (UniProt P05771); assay: Agonist activity at Protein kinase C beta in human MT4 cells infected with HIV-1 NL4-3 assessed as inhibition of viral replication at 0.6 nM measured on day 3 post-infection in presence of PKCbeta antagonist enzastaurin by Nano-Glo luciferase assay; type: cell-based; how it was run: as §1
[5] = Half-life in Sprague-Dawley rat plasma at 0.05 mM measured up to 24 hrs by LCMS analysis; type: ADME, cell-free; details: 50 µM
How it was run: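 Sprague Dawley rat plasma (sodium heparin) prewarmed 10 min at 37 °C. Compound added from 5 mM DMSO stock to a final 0.05 mM. Samples taken at 0, 0.5, 1, 2, 4, 6, 10 and 24 h, deproteinized with 2 volumes MeOH, centrifuged and filtered. Analysis by LCMS (C18, isocratic, ESI). Mean of three independent experiments.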

[6] = biological target: Protein kinase C beta type (Homo sapiens) (UniProt P05771); assay: Agonist activity at Protein kinase C beta in human MT4 cells infected with HIV-1 NL4-3 assessed as inhibition of viral replication at 0.6 nM measured on day 3 post-infection by Nano-Glo luciferase assay relative to control; type: cell-based; how it was run: as §1

For `C=C(C)[C@]12C[C@@H](COC(C)=O)[C@@]34OC5(O[C@@H]1[C@@H]3[C@@H]1O[C@]1(CO)[C@@H](O)[C@@]1(O)[C@H]4[C@H]([C@H](C)[C@@H]1OC(=O)c1ccccc1)[C@H](C)CCCCCC[C@H]5O)O2`, the IC90 [1] was 0.4 nM.

With `C=C(C)[C@]12C[C@@H](COC(=O)c3ccccc3)[C@@]34OC5(O[C@@H]1[C@@H]3[C@@H]1O[C@]1(CO)[C@@H](O)[C@@]1(O)[C@H]4[C@H]([C@H](C)[C@@H]1OC(=O)c1ccncc1)[C@H](C)CCCCCC[C@H]5O)O2` the Activity [2] was “inactive”, the CC50 (MT4) was greater than 1 nM and the EC50 (Protein kinase C (PKC)) was 0.55 nM. The IC50 [3] was 0.36 nM.

For `C=C(C)[C@]12C[C@@H](COC(=O)c3ccccc3)[C@@]34OC5(O[C@@H]1[C@@H]3[C@@H]1O[C@]1(CO)[C@@H](O)[C@@]1(O)[C@H]4[C@H]([C@H](C)[C@@H]1OC(=O)c1ccccc1)[C@H](C)CCCCCC[C@H]5O)O2`, the Activity [4] was “inactive”, the CC50 (MT4) was greater than 1 nM and the EC50 (Protein kinase C (PKC)) was 0.19 nM. The t1/2 [5] was 21.77 h, the inhibition [6] was 90% and the IC50 [3] was 0.13 nM.

For `C=C(C)[C@]12C[C@@H](COC(=O)c3ccccc3)[C@@]34OC5(O[C@@H]1[C@@H]3[C@@H]1O[C@]1(CO)[C@@H](O)[C@@]1(O)[C@H]4[C@H]([C@H](C)[C@@H]1OC(=O)c1ccccc1)[C@H](C)CCCCCCC5=O)O2`, the CC50 (MT4) was greater than 1 nM, the EC50 (Protein kinase C (PKC)) was 0.6 nM and the t1/2 [5] was 21.65 h. The IC50 [3] was 0.14 nM.

Reference: ChEMBL document CHEMBL4373700, “Synthesis and Structure-Activity Relationship Correlations of Gnidimacrin Derivatives as Potent HIV-1 Inhibitors and HIV Latency Reversing Agents” (J Med Chem, 2019)
